{"data": "Measurements collected from several papers", "CDK14": "Cyclin-dependent kinase 14 (CDK14, Homo sapiens, UniProt O94921)", "CDK14 with cyclin Y": "Cyclin-dependent kinase 14, with cyclin Y (CDK14, Homo sapiens, UniProt O94921)", "note": "Lines come from different studies, so protocols differ."}
{"Structure (SMILES)": "CCC(=N\\O)/C(C)=C/c1ccc(F)cc1", "target": "CDK14", "effect on": "cell-free assay", "method": "competition with immobilised ligand", "tested at": "1 µM", "quantity": "remaining binding", "value": "91%"}
{"Structure (SMILES)": "O=C(Nc1cnn(-c2csc(C(=O)NC3COC3)c2)c1)Nc1ccccc1Cl", "target": "CDK14", "effect on": "enzyme activity", "action": "inhibitor", "tested at": "5 µM", "quantity": "remaining activity", "value": "107%"}
{"Structure (SMILES)": "Cc1ccc(C(=O)Nc2ccc(CN3CCN(C)CC3)c(C(F)(F)F)c2)cc1C#Cc1cnc2cccnn12", "target": "CDK14", "effect on": "enzyme activity", "action": "inhibitor", "tested at": "23.5 nM", "quantity": "remaining activity", "value": "68%"}
{"Structure (SMILES)": "O=[N+]([O-])c1cccc2[nH]c(CNc3nc(N4CCOCC4)nc4c3ncn4-c3ccsc3)nc12", "target": "CDK14", "effect on": "binding", "method": "competition with immobilised ligand", "tested at": "10 µM", "quantity": "binding vs control", "value": "40%"}
{"Structure (SMILES)": "Cn1nc(C(F)(F)F)cc1-c1cnc(N2CCc3cc(S(=O)(=O)Nc4c(F)cc(Cl)cc4F)cc(N4CCCC4=O)c32)nc1", "target": "CDK14", "effect on": "cell-free assay", "method": "competition with immobilised ligand", "tested at": "1 µM", "quantity": "remaining binding", "value": "100%"}
{"Structure (SMILES)": "CC1CCCN1c1nccc(-c2cnn3ncccc23)n1 (stereo not drawn)", "target": "CDK14", "effect on": "binding", "tested at": "1 µM", "quantity": "remaining binding", "value": "100%"}
{"Structure (SMILES)": "COc1cc(Cl)c(C(=O)N[C@@H](CN[C@H]2CC[C@@H](N)CC2)Cc2ccc(C#N)cc2)cc1-c1ccc(CN[C@H](C)c2ccc(C)cc2)o1", "target": "CDK14 with cyclin Y", "effect on": "enzyme activity", "action": "inhibitor", "tested at": "1 µM", "quantity": "remaining activity", "value": "99%"}
{"Structure (SMILES)": "Nc1ncnc2occ(-c3ccc(NC(=O)Nc4cc(C(F)(F)F)ccc4F)cc3)c12", "target": "CDK14", "effect on": "cell-free assay", "action": "inhibitor", "tested at": "20 µM", "quantity": "remaining signal", "value": "0.1%"}
{"Structure (SMILES)": "Fc1cccc(-n2cnc3c(NCc4nc5c(F)c(F)ccc5[nH]4)nc(N4CCOCC4)nc32)c1", "target": "CDK14", "effect on": "binding", "method": "competition with immobilised ligand", "tested at": "10 µM", "quantity": "binding vs control", "value": "55%"}
{"Structure (SMILES)": "Cc1ccc(C(=O)NCc2ccsc2)cc1C#Cc1cn(C(C)C)c2ncnc(N)c12", "target": "CDK14 with cyclin Y", "effect on": "enzyme activity", "action": "inhibitor", "tested at": "1 µM", "quantity": "activity vs control", "value": "92%"}
{"Structure (SMILES)": "Cc1sc(C(=O)NC2COC2)cc1-n1cc(NC(=O)Nc2c(F)cccc2Cl)cn1", "target": "CDK14", "effect on": "enzyme activity", "action": "inhibitor", "tested at": "10 µM", "quantity": "remaining activity", "value": "100%"}
{"Structure (SMILES)": "CN1CC(Oc2cnc(C#N)cc2-c2ccn3nc(NC(=O)C4CC4)cc3c2)C1", "target": "CDK14 with cyclin Y", "effect on": "enzyme activity", "action": "inhibitor", "tested at": "1 µM", "quantity": "inhibition", "value": "-11%"}
